Activity calls are given as the source filed them. The calls are words filed in the database; no cut-off is given here.
Legend:
Mus musculus [1] = experiment: Immunostimulatory activity in C57BL/6 mouse assessed as inhibition of 5'-CTATCTGACGTTCTCTGT-3'-induced TNFalpha production in serum at 2 mg/kg, sc administered 24 hrs prior to 5'-CTATCTGACGTTCTCTGT-3' challenge measured after 2 hrs by Luminex multiplex assay; type: functional, organism-based; design: dose 2 mg/kg
In short: (§1)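 C57BL/6 mice received 2 mg/kg ODN sc in one flank. After 24 h, the TLR9 agonist ODN was given at 0.5 mg/kg sc in the opposite flank. Blood was drawn 2 h later and serum cytokines/chemokines were quantified by Luminex multiplex assay. Percent inhibition was taken against the agonist alone. Representative of three experiments.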

J774 = experiment: Inhibition of 5'-CTATCTGACGTTCTCTGT-3'-activated NF-kappaB activity in mouse J774 cells at 2.5 ug/ml after 1 hr by EMSA; type: cell-based
In short: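 J774 murine macrophages were grown in DMEM with 10% FBS and antibiotics, plated at 5 × 10^6 cells/well, and co-incubated for 1 h with the agonist ODN (0.5 µg/mL) and test ODN (2.5 µg/mL). Nuclear extracts were prepared and NF-κB binding was analysed by EMSA on native polyacrylamide gels with autoradiography.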

Mus musculus [2] = experiment: Immunostimulatory activity in C57BL/6 mouse assessed as induction of IL12 level in serum at 2 mg/kg, sc after 2 hrs by sandwich ELISA; type: functional, organism-based; design: dose 2 mg/kg
In short: (§2)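 Female C57BL/6 mice, 5–6 weeks old, n = 3, received a single 2 mg/kg subcutaneous ODN injection in the right flank. Blood was taken by retro-orbital bleeding 2 h later. Naive mice served as baseline. Representative of three experiments.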

Mus musculus [3] = experiment: Immunostimulatory activity in C57BL/6 mouse assessed as induction of MIP-1alpha level in serum at 2 mg/kg, sc after 2 hrs by Luminex multiplex assay; type: functional, organism-based; design: dose 2 mg/kg; in short: as §2
[4] = biological target: T1, Toll-like receptor 9 (Mus musculus) (UniProt Q9EQU3); experiment: Activation of mouse TLR9 expressed in HEK293 cells assessed as NF-kappaB level at 1 ug/mL after 18 hrs by reporter gene assay; type: cell-based
T1 sequence (whole entry): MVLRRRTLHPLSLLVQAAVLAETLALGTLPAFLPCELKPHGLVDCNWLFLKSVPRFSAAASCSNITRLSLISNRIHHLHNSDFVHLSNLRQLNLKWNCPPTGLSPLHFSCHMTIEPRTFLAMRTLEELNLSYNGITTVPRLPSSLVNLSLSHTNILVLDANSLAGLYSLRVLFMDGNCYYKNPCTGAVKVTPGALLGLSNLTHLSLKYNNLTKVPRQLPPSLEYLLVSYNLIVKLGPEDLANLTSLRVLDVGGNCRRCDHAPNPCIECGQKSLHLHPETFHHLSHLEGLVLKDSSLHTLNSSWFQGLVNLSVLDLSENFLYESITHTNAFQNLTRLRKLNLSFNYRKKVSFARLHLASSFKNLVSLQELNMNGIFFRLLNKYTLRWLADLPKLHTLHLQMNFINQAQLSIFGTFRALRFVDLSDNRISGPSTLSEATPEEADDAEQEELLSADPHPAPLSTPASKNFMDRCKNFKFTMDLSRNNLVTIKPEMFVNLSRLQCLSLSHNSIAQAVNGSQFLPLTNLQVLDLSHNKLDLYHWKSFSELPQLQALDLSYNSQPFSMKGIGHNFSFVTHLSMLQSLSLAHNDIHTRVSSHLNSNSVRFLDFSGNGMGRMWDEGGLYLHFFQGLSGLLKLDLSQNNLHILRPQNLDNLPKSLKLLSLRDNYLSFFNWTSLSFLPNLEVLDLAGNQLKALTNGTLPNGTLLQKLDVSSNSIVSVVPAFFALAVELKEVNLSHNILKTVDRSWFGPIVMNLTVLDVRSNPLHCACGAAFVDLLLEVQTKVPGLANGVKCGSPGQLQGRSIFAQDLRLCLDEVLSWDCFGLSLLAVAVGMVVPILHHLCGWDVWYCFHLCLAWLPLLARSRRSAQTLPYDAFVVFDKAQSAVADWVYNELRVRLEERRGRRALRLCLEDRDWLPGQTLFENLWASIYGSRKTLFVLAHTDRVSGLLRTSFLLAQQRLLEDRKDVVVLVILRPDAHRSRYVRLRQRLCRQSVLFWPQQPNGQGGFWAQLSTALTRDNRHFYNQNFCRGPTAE
In short: (§3)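 HEK293 cells stably expressing mouse TLR9 were transiently transfected with a SEAP reporter for 6 h, then stimulated with ODN at 0.1, 0.3 or 1 μg/mL for 18 h. Reporter expression is given as fold change in NF-κB activity over medium. Representative of two independent experiments.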

[5] = biological target: T1, Toll-like receptor 9 (Mus musculus); experiment: Activation of mouse TLR9 expressed in HEK293 cells assessed as NF-kappaB level at 0.1 ug/mL after 18 hrs by reporter gene assay; type: cell-based; in short: as §3
Mus musculus [6] = experiment: Immunostimulatory activity in C57BL/6 mouse assessed as inhibition of 5'-CTATCTGACGTTCTCTGT-3'-induced MCP1 production in serum at 2 mg/kg, sc administered 24 hrs prior to 5'-CTATCTGACGTTCTCTGT-3' challenge measured after 2 hrs by Luminex multiplex assay; type: functional, organism-based; design: dose 2 mg/kg; in short: as §1
Mus musculus [7] = experiment: Immunostimulatory activity in C57BL/6 mouse assessed as induction of TNFalpha level in serum at 2 mg/kg, sc after 2 hrs by Luminex multiplex assay; type: functional, organism-based; design: dose 2 mg/kg; in short: as §2
Mus musculus [8] = experiment: Immunostimulatory activity in C57BL/6 mouse assessed as inhibition of 5'-CTATCTGACGTTCTCTGT-3'-induced MIP-1alpha production in serum at 2 mg/kg, sc administered 24 hrs prior to 5'-CTATCTGACGTTCTCTGT-3' challenge measured after 2 hrs by Luminex multiplex assay; type: functional, organism-based; design: dose 2 mg/kg; in short: as §1

| Compound | Activity (Mus musculus [1]) | Activity (J774) | Activity (Mus musculus [2]) | Activity (Mus musculus [3]) | Activity [4] | Activity [5] | Activity (Mus musculus [6]) | Activity (Mus musculus [7]) | Activity (Mus musculus [8]) |
| --- | --- | --- | --- | --- | --- | --- | --- | --- | --- |
| CO[C@@H]1[C@H](OP(=O)(S)OC[C@H]2O[C@@H](n3cc(C)c(=O)[nH]c3=O)C[C@@H]2OP(=O)(S)OC[C@H]2O[C@@H](n3cc(C)c(=O)[nH]c3=O)C[C@@H]2OP(=O)(S)OC[C@H]2O[C@@H](n3ccc(N)nc3=O)C[C@@H]2OP(=O)(S)OC[C@H]2O[C@@H](n3cc(C)c(=O)[nH]c3=O)C[C@@H]2OP(=O)(S)OC[C@H]2O[C@@H](n3ccc(N)nc3=O)C[C@@H]2OP(=O)(S)OC[C@H]2O[C@@H](n3cc(C)c(=O)[nH]c3=O)C[C@@H]2OP(=O)(S)OC[C@H]2O[C@@H](n3cnc4c(=O)[nH]c(N)nc43)C[C@@H]2OP(=O)(S)OC[C@H]2O[C@@H](n3cc(C)c(=O)[nH]c3=O)C[C@@H]2O)[C@@H](COP(=O)(S)O[C@H]2C[C@H](n3ccc(N)nc3=O)O[C@@H]2COP(=O)(S)O[C@H]2C[C@H](n3cnc4c(N)ncnc43)O[C@@H]2COP(=O)(S)O[C@H]2C[C@H](n3cnc4c(=O)[nH]c(N)nc43)O[C@@H]2COP(=O)(S)O[C@H]2C[C@H](n3cc(C)c(=O)[nH]c3=O)O[C@@H]2COP(=O)(S)O[C@H]2C[C@H](n3ccc(N)nc3=O)O[C@@H]2COP(=O)(S)O[C@H]2C[C@H](n3cc(C)c(=O)[nH]c3=O)O[C@@H]2COP(=O)(S)O[C@H]2C[C@H](n3cnc4c(N)ncnc43)O[C@@H]2COP(=O)(S)O[C@H]2C[C@H](n3cc(C)c(=O)[nH]c3=O)O[C@@H]2COP(=O)(S)O[C@H]2C[C@H](n3ccc(N)nc3=O)O[C@@H]2CO)O[C@H]1n1cnc2c(=O)[nH]c(N)nc21 (some centres not stated) | Active | Active | inactive | inactive | inactive | inactive | Active | inactive | Active |
| Cc1cn([C@@H]2O[C@H](COP(=O)(S)O[C@H]3C[C@H](n4ccc(N)nc4=O)O[C@@H]3COP(=O)(S)O[C@H]3C[C@H](n4cc(C)c(=O)[nH]c4=O)O[C@@H]3COP(=O)(S)O[C@H]3C[C@H](n4ccc(N)nc4=O)O[C@@H]3COP(=O)(S)O[C@H]3C[C@H](n4cc(C)c(=O)[nH]c4=O)O[C@@H]3COP(=O)(S)O[C@H]3C[C@H](n4cc(C)c(=O)[nH]c4=O)O[C@@H]3COP(=O)(S)O[C@H]3C[C@H](n4cnc5c(=O)[nH]c(N)nc54)O[C@@H]3COP(=O)(S)O[C@H]3C[C@H](n4ccc(N)nc4=O)O[C@@H]3COP(=O)(S)O[C@H]3C[C@H](n4cnc5c(N)ncnc54)O[C@@H]3COP(=O)(S)O[C@H]3C[C@H](n4cnc5c(=O)[nH]c(N)nc54)O[C@@H]3COP(=O)(S)O[C@H]3C[C@H](n4cc(C)c(=O)[nH]c4=O)O[C@@H]3COP(=O)(S)O[C@H]3C[C@H](n4ccc(N)nc4=O)O[C@@H]3COP(=O)(S)O[C@H]3C[C@H](n4cc(C)c(=O)[nH]c4=O)O[C@@H]3COP(=O)(S)O[C@H]3C[C@H](n4cnc5c(N)ncnc54)O[C@@H]3COP(=O)(S)O[C@H]3C[C@H](n4cc(C)c(=O)[nH]c4=O)O[C@@H]3COP(=O)(S)O[C@@H]3C[C@@H](n4ccc(N)nc4=O)O[C@H]3CO)[C@@H](OP(=O)(S)OC[C@H]3O[C@@H](n4cnc5c(=O)[nH]c(N)nc54)C[C@@H]3OP(=O)(S)OC[C@H]3O[C@@H](n4cc(C)c(=O)[nH]c4=O)C[C@@H]3O)[C@H]2O)c(=O)[nH]c1=O (some centres not stated) | Active | Active | inactive | inactive | inactive | inactive | Active | inactive | Active |
| CO[C@@H]1[C@H](OP(=O)(S)OC[C@H]2O[C@@H](n3cnc4c(=O)[nH]c(N)nc43)C[C@@H]2OP(=O)(S)OC[C@H]2O[C@@H](n3cc(C)c(=O)[nH]c3=O)C[C@@H]2OP(=O)(S)OC[C@H]2O[C@@H](n3cc(C)c(=O)[nH]c3=O)C[C@@H]2OP(=O)(S)OC[C@H]2O[C@@H](n3ccc(N)nc3=O)C[C@@H]2OP(=O)(S)OC[C@H]2O[C@@H](n3cc(C)c(=O)[nH]c3=O)C[C@@H]2OP(=O)(S)OC[C@H]2O[C@@H](n3ccc(N)nc3=O)C[C@@H]2OP(=O)(S)OC[C@H]2O[C@@H](n3cc(C)c(=O)[nH]c3=O)C[C@@H]2OP(=O)(S)OC[C@H]2O[C@@H](n3cnc4c(=O)[nH]c(N)nc43)C[C@@H]2OP(=O)(S)OC[C@H]2O[C@@H](n3cc(C)c(=O)[nH]c3=O)C[C@@H]2O)[C@@H](COP(=O)(S)O[C@H]2C[C@H](n3cnc4c(N)ncnc43)O[C@@H]2COP(=O)(S)O[C@H]2C[C@H](n3cnc4c(=O)[nH]c(N)nc43)O[C@@H]2COP(=O)(S)O[C@H]2C[C@H](n3cc(C)c(=O)[nH]c3=O)O[C@@H]2COP(=O)(S)O[C@H]2C[C@H](n3ccc(N)nc3=O)O[C@@H]2COP(=O)(S)O[C@H]2C[C@H](n3cc(C)c(=O)[nH]c3=O)O[C@@H]2COP(=O)(S)O[C@H]2C[C@H](n3cnc4c(N)ncnc43)O[C@@H]2COP(=O)(S)O[C@H]2C[C@H](n3cc(C)c(=O)[nH]c3=O)O[C@@H]2COP(=O)(S)O[C@H]2C[C@H](n3ccc(N)nc3=O)O[C@@H]2CO)O[C@H]1n1ccc(N)nc1=O (some centres not stated) | Active | Active | inactive | inactive | inactive | inactive | Active | inactive | Active |
